Laboratory results: ChEMBL document CHEMBL3259739, “Synthesis and structure-activity relationship of trisubstituted thiazoles as Cdc7 kinase inhibitors” (Eur J Med Chem, 2014)

What follows are molecules tested against T1, cGMP-dependent protein kinase 1 (Homo sapiens) (UniProt Q13976) (assay: Inhibition of PRKG1 (unknown origin) at 1 uM relative to control). Conditions: values are per cent of control.
T1 sequence (whole entry): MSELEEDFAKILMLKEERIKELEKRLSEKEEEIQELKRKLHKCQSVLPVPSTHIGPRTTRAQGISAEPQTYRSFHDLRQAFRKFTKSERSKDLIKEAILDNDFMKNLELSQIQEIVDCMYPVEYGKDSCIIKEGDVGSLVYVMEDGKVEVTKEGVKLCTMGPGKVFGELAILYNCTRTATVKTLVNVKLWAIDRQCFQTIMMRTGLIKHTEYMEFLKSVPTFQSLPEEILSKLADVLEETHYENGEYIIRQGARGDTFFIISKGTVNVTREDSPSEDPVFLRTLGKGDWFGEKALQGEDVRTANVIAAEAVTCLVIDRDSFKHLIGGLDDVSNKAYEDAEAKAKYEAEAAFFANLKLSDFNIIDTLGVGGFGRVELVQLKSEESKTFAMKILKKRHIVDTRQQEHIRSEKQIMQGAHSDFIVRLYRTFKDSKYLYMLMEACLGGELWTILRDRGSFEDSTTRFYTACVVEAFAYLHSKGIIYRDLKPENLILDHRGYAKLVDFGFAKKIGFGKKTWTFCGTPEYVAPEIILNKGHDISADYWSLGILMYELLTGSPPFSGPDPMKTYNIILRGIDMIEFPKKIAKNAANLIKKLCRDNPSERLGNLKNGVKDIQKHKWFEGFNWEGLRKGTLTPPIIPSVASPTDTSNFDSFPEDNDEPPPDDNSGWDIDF
`COc1ccc(-c2nc(-c3ccnc(N)n3)sc2C(N)=O)c(Cl)c1` was tested, and the residual binding, % of control was 51%. Molecule `CCOC(=O)c1sc(-c2ccncc2)nc1O` has a residual binding, % of control of 75%. `NC(=O)c1sc(-c2ccnc(N)n2)nc1-c1ccc(Cl)cc1Cl` was tested, and the residual binding, % of control was 88%.

Each molecule was assayed against Tyrosine-protein kinase Fyn (Homo sapiens) (UniProt P06241) (assay: Inhibition of FYN (unknown origin) at 1 uM relative to control; values are per cent of control). Conditions: not given.
Sequence of Tyrosine-protein kinase Fyn (Homo sapiens) (P06241 2-537 limits assumed): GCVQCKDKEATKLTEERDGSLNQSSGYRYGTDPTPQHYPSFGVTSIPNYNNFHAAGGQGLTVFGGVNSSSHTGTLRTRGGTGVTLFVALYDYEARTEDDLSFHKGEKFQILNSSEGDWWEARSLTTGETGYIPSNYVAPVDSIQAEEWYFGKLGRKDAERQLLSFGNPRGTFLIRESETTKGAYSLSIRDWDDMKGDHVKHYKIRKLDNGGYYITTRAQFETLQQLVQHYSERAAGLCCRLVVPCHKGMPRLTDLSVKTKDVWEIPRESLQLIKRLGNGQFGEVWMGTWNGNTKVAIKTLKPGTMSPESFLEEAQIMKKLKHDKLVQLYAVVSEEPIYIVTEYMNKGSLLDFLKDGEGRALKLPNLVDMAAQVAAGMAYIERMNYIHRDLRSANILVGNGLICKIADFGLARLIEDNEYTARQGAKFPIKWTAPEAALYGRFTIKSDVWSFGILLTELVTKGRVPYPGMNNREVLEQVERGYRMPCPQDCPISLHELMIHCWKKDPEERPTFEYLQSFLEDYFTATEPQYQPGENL
For `COc1ccc(-c2nc(-c3ccnc(N)n3)sc2C(N)=O)c(Cl)c1`, the residual activity was 87%. Molecule `CCOC(=O)c1sc(-c2ccncc2)nc1O` has a residual activity of 100%. Work on `NC(=O)c1sc(-c2ccnc(N)n2)nc1-c1ccc(Cl)cc1Cl` yielded a residual activity of 76%.

What follows are molecules tested against Serine/threonine-protein kinase MARK1 (Homo sapiens) (UniProt Q9P0L2) (assay: Inhibition of MARK1 (unknown origin) at 1 uM relative to control; values are per cent of control). Conditions: not given.
Sequence of Serine/threonine-protein kinase MARK1 (Homo sapiens) (Q9P0L2 whole entry, looked up): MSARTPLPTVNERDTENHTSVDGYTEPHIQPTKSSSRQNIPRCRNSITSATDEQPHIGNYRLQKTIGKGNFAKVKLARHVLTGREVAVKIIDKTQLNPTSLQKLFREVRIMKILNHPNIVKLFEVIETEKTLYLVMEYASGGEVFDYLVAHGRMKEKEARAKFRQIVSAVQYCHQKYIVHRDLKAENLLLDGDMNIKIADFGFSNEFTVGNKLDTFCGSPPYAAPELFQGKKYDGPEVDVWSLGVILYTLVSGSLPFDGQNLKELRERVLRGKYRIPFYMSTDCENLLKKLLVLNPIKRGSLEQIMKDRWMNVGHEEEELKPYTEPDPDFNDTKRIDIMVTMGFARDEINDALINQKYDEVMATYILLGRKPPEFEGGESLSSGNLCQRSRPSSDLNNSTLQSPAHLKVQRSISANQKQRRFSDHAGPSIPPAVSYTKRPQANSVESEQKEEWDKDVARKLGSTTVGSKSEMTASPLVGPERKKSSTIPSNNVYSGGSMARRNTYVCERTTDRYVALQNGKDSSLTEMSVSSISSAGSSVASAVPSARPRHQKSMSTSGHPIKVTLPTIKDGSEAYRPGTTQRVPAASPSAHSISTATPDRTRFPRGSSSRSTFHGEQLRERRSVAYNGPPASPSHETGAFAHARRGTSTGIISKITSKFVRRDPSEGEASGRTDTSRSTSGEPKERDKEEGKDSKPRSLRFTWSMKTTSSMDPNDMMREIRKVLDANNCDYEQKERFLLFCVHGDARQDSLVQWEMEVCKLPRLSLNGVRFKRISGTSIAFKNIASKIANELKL
`COc1ccc(-c2nc(-c3ccnc(N)n3)sc2C(N)=O)c(Cl)c1` showed a residual activity of 100%. `CCOC(=O)c1sc(-c2ccncc2)nc1O` gave a residual activity of 100%. For `NC(=O)c1sc(-c2ccnc(N)n2)nc1-c1ccc(Cl)cc1Cl`, the residual activity was 100%.

These molecules were tested against Mitogen-activated protein kinase 10 (Homo sapiens) (UniProt P53779) (assay: Inhibition of JNK3 (unknown origin) at 1 uM relative to control; values are per cent of control). Conditions: not given.
Sequence of Mitogen-activated protein kinase 10 (Homo sapiens) (P53779 whole entry): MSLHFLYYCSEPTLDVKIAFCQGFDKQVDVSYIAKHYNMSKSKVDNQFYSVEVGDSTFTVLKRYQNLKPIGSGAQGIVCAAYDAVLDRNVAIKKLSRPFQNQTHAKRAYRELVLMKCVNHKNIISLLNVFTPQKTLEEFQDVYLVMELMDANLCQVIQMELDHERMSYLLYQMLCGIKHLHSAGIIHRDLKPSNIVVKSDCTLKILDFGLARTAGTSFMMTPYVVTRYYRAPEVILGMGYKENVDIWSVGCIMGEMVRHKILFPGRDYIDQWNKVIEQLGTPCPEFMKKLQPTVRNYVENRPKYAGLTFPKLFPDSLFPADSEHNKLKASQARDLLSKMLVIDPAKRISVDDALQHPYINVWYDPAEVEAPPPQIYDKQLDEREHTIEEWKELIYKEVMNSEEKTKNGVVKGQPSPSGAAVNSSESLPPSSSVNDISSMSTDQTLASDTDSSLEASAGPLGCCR
`COc1ccc(-c2nc(-c3ccnc(N)n3)sc2C(N)=O)c(Cl)c1` gave a residual activity of 46%. `CCOC(=O)c1sc(-c2ccncc2)nc1O` was tested, and the residual activity was 93%. For `NC(=O)c1sc(-c2ccnc(N)n2)nc1-c1ccc(Cl)cc1Cl`, the residual activity was 83%.

These molecules were tested against Casein kinase I isoform delta (Homo sapiens, UniProt P48730) (assay: Inhibition of CSNK1D (unknown origin) at 1 uM relative to control; values are per cent of control). Conditions: not given.
Sequence of Casein kinase I isoform delta (P48730 whole entry, looked up, canonical isoform): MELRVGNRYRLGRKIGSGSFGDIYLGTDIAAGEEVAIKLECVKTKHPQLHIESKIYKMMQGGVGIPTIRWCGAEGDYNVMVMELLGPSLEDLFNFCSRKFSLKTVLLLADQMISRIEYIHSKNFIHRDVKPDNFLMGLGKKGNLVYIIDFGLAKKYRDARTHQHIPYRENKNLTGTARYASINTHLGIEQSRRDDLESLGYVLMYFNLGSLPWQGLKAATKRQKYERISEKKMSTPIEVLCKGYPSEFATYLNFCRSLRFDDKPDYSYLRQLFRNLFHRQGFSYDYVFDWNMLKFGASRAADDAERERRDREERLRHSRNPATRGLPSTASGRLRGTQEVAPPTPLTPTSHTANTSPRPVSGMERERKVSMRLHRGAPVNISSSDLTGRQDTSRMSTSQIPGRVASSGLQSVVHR
Work on `COc1ccc(-c2nc(-c3ccnc(N)n3)sc2C(N)=O)c(Cl)c1` yielded a residual activity of 0.6%. `CCOC(=O)c1sc(-c2ccncc2)nc1O` showed a residual activity of 90%. For `NC(=O)c1sc(-c2ccnc(N)n2)nc1-c1ccc(Cl)cc1Cl`, the residual activity was 0.7%.

These molecules were tested against T2, Serine/threonine-protein kinase D2 (Homo sapiens) (UniProt Q9BZL6) (assay: Inhibition of PRKD2 (unknown origin) at 1 uM relative to control). Conditions: values are per cent of control.
T2 sequence (whole entry): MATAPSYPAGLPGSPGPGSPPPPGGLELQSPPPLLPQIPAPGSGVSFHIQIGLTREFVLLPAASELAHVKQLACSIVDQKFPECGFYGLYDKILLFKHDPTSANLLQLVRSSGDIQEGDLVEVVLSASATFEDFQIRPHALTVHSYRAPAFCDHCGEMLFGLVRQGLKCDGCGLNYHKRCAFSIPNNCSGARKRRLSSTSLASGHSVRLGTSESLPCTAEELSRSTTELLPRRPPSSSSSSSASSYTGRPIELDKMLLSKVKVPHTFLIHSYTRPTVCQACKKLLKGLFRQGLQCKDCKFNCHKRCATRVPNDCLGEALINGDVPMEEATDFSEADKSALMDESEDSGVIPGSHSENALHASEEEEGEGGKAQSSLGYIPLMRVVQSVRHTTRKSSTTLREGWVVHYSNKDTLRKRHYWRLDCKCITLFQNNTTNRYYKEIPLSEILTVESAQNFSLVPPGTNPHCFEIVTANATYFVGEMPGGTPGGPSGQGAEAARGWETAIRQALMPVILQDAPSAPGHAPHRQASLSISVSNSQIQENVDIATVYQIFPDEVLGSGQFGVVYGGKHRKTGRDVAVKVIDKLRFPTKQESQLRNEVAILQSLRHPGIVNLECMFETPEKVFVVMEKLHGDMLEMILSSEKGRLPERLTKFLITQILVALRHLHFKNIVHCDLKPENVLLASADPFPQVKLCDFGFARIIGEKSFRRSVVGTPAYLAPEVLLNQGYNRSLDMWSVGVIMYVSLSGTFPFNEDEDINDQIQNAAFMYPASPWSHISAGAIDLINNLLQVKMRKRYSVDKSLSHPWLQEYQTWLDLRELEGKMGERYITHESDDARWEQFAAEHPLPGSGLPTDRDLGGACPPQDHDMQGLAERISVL
Procedure, shortened: (§1)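 KinomeSCAN competitive binding panel of 100 kinases; compounds tested at 1 µM in duplicate; read-out is percent […] control.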
Molecule `COc1ccc(-c2nc(-c3ccnc(N)n3)sc2C(N)=O)c(Cl)c1` has a residual binding, % of control of 77%. `CCOC(=O)c1sc(-c2ccncc2)nc1O` showed a residual binding, % of control of 99%. With `NC(=O)c1sc(-c2ccnc(N)n2)nc1-c1ccc(Cl)cc1Cl` the residual binding, % of control was 92%.

What follows are molecules tested against Cyclin-dependent kinase 2 (Homo sapiens) (UniProt P24941) (assay: Inhibition of CDK2 (unknown origin) at 1 uM relative to control; values are per cent of control). Conditions: not given.
Molecule `COc1ccc(-c2nc(-c3ccnc(N)n3)sc2C(N)=O)c(Cl)c1` has a residual activity of 84%. Work on `CCOC(=O)c1sc(-c2ccncc2)nc1O` yielded a residual activity of 100%. For `NC(=O)c1sc(-c2ccnc(N)n2)nc1-c1ccc(Cl)cc1Cl`, the residual activity was 100%.

What follows are molecules tested against Interferon-induced, double-stranded RNA-activated protein kinase (Homo sapiens) (UniProt P19525) (assay: Inhibition of PRKR (unknown origin) at 1 uM relative to control). Conditions: values are per cent of control.
Sequence of Interferon-induced, double-stranded RNA-activated protein kinase (Homo sapiens) (P19525 whole entry): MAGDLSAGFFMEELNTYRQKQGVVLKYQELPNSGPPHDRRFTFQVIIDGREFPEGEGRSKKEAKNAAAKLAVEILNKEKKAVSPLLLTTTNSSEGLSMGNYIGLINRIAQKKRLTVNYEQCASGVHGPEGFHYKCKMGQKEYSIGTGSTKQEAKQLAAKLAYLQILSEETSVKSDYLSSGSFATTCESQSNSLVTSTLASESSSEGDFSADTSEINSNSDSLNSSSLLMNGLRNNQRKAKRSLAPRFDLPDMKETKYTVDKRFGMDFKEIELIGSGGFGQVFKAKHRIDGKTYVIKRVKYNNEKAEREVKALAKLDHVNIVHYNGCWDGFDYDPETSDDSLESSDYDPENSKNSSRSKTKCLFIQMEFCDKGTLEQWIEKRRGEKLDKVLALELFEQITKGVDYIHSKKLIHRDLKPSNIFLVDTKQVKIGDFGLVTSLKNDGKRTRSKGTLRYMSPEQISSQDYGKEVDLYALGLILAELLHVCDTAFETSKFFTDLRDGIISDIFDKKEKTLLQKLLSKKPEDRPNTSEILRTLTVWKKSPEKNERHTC
Procedure, shortened: as §1
In the case of `COc1ccc(-c2nc(-c3ccnc(N)n3)sc2C(N)=O)c(Cl)c1`, the residual binding, % of control is reported as 92%. With `CCOC(=O)c1sc(-c2ccncc2)nc1O` the residual binding, % of control was 92%. `NC(=O)c1sc(-c2ccnc(N)n2)nc1-c1ccc(Cl)cc1Cl` showed a residual binding, % of control of 68%.

These molecules were tested against Vascular endothelial growth factor receptor 2 (Homo sapiens) (UniProt P35968) (assay: Inhibition of VEGFR2 (unknown origin) at 1 uM relative to control). Conditions: values are per cent of control.
Sequence of Vascular endothelial growth factor receptor 2 (Homo sapiens) (P35968 whole entry): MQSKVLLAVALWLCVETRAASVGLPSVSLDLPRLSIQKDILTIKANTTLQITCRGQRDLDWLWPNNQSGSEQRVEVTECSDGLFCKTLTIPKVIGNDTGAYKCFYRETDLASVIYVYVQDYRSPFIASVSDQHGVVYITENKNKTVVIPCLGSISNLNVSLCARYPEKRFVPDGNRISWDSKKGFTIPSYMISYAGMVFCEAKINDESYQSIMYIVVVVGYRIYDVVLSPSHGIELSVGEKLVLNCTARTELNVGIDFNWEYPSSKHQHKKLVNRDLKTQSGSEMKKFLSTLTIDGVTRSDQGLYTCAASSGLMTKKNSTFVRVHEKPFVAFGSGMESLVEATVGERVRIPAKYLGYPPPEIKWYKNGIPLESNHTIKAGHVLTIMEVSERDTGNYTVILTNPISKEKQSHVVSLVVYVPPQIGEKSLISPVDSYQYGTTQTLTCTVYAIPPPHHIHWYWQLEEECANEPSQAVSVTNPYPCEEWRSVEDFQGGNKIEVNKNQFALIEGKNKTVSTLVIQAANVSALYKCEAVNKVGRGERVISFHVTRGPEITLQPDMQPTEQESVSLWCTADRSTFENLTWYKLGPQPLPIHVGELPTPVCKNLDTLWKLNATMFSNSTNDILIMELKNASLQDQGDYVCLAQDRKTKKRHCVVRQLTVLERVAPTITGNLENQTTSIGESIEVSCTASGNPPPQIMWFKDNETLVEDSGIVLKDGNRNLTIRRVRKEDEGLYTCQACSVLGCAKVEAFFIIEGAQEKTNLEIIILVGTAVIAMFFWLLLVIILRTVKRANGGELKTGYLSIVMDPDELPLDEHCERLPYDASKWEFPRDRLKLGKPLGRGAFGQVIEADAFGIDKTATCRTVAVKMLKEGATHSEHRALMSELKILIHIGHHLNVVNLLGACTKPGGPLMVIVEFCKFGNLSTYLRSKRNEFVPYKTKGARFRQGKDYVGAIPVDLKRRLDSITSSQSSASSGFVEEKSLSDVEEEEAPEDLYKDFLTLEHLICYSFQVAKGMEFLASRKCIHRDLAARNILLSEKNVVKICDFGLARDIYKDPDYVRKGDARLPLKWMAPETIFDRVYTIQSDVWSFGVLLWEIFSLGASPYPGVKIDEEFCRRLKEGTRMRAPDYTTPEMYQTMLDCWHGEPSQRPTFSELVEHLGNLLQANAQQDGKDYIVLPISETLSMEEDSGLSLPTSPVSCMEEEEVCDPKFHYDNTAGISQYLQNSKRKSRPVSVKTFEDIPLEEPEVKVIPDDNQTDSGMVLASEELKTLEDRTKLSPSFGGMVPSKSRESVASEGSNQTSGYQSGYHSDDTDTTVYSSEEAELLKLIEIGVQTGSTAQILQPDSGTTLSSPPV
In the case of `COc1ccc(-c2nc(-c3ccnc(N)n3)sc2C(N)=O)c(Cl)c1`, the residual binding, % of control is reported as 92%. For `CCOC(=O)c1sc(-c2ccncc2)nc1O`, the residual binding, % of control was 74%. For `NC(=O)c1sc(-c2ccnc(N)n2)nc1-c1ccc(Cl)cc1Cl`, the residual binding, % of control was 56%.

The molecules below were run against Platelet-derived growth factor receptor beta (Homo sapiens) (UniProt P09619) (assay: Inhibition of PDGFRB (unknown origin) at 1 uM relative to control). Conditions: values are per cent of control.
Procedure, shortened: as §1
`COc1ccc(-c2nc(-c3ccnc(N)n3)sc2C(N)=O)c(Cl)c1` was tested, and the residual binding, % of control was 62%. Work on `CCOC(=O)c1sc(-c2ccncc2)nc1O` yielded a residual binding, % of control of 89%. `NC(=O)c1sc(-c2ccnc(N)n2)nc1-c1ccc(Cl)cc1Cl` showed a residual binding, % of control of 52%.

Each molecule was assayed against Insulin-like growth factor 1 receptor (Homo sapiens) (UniProt P08069) (assay: Inhibition of IGF1R (unknown origin) at 1 uM relative to control; values are per cent of control). Conditions: not given.
`COc1ccc(-c2nc(-c3ccnc(N)n3)sc2C(N)=O)c(Cl)c1` was tested, and the residual activity was 76%. For `CCOC(=O)c1sc(-c2ccncc2)nc1O`, the residual activity was 85%. Work on `NC(=O)c1sc(-c2ccnc(N)n2)nc1-c1ccc(Cl)cc1Cl` yielded a residual activity of 94%.

Each molecule was assayed against Dual specificity protein kinase CLK2 (Homo sapiens) (UniProt P49760) (assay: Inhibition of CLK2 (unknown origin) at 1 uM relative to control; values are per cent of control). Conditions: not given.
Sequence of Dual specificity protein kinase CLK2 (Homo sapiens) (P49760 whole entry, looked up): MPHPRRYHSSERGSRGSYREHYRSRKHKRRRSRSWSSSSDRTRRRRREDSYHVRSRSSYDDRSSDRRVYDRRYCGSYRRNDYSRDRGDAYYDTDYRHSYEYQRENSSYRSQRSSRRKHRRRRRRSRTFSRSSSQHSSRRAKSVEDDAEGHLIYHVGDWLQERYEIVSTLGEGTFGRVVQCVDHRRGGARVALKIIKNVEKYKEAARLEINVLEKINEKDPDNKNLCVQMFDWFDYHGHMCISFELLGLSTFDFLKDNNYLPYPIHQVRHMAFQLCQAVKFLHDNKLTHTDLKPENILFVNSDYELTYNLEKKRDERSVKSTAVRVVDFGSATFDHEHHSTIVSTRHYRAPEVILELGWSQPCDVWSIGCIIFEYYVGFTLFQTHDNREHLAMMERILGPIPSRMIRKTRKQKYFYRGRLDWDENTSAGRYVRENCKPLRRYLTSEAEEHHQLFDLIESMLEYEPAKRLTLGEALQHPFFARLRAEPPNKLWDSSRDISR
`COc1ccc(-c2nc(-c3ccnc(N)n3)sc2C(N)=O)c(Cl)c1` gave a residual activity of 10%. `CCOC(=O)c1sc(-c2ccncc2)nc1O` showed a residual activity of 86%. For `NC(=O)c1sc(-c2ccnc(N)n2)nc1-c1ccc(Cl)cc1Cl`, the residual activity was 7.9%.

These molecules were tested against Insulin receptor (Homo sapiens) (UniProt P06213) (assay: Inhibition of INSR (unknown origin) at 1 uM relative to control; values are per cent of control). Conditions: not given.
`COc1ccc(-c2nc(-c3ccnc(N)n3)sc2C(N)=O)c(Cl)c1` gave a residual activity of 82%. `CCOC(=O)c1sc(-c2ccncc2)nc1O` showed a residual activity of 92%. For `NC(=O)c1sc(-c2ccnc(N)n2)nc1-c1ccc(Cl)cc1Cl`, the residual activity was 78%.
